From ChEMBL document CHEMBL4196210, “Depsipeptides Featuring a Neutral P1 Are Potent Inhibitors of Kallikrein-Related Peptidase 6 with On-Target Cellular Activity” (J Med Chem, 2018)
Active and inactive are the calls of the source. The rule behind the calls is not given here.

Tests used:
Trypsin = Trypsin (Homo sapiens, UniProt P07477+P07478+P35030); experiment: Inhibition of trypsin (unknown origin) pre-incubated for 30 mins before N-Boc-FSR-AMC substrate addition and measured after 30 mins; format: protein assay
Coagulation factor X = Coagulation factor X (Homo sapiens, UniProt P00742); experiment: Inhibition of factor 10a (unknown origin) pre-incubated for 30 mins before N-Boc-FSR-AMC substrate addition and measured after 30 mins
Procedure, shortened: (§1)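 Inhibitor (1:2 or 1:3 dilutions) or 2% DMSO for 30 min at rt, then N-Boc-FSR-AMC at 20 µM final. Fluorescence (ex 350/em 440) read every 60 s for 30 min. Slopes normalized to DMSO for dose-response; triplicates.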

Prothrombin = Prothrombin (Homo sapiens, UniProt P00734); experiment: Inhibition of thrombin (unknown origin) pre-incubated for 30 mins before N-Boc-FSR-AMC substrate addition and measured after 30 mins; procedure, shortened: as §1
[1] = Stability in DMEM supplemented with 10% (v/v) fetal bovine serum at 10 uM at 37 degC assessed as half life by HPLC-MS method; format: physicochemical; settings: cattle, DMEM with 10% (v/v) fetal bovine serum
Procedure, shortened: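 Compound at 10 µM (0.2% DMSO) in DMEM with 10% FBS, 2 mM L-glutamine and 1% penicillin/streptomycin, plus 10 µM triazole internal standard, held at 37 °C. Sampled hourly to 10 h, then at 24 h, by HPLC-MS in SIM mode for parent and hydrolysis product.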

Kallikrein-6 [2] = target: T1, Kallikrein-6 (Homo sapiens, UniProt Q92876); experiment: Inhibition of recombinant human KLK6 assessed as Kinact/Ki ratio using Boc-QAR-AMC substrate
Kallikrein-6 [3] = target: T1, Kallikrein-6; experiment: Inhibition of KLK6 in human FaDu cells assessed as reduction in cell proliferation at 300 nM incubated for 48 hrs by BrdU incorporation assay; format: cell-based
Procedure, shortened: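 FaDu cells treated daily for 48 h. Proliferation read as BrdU incorporation; average of 5 independent experiments ± standard deviation.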

Kallikrein-14 = target: T2, Kallikrein-14 (Homo sapiens, UniProt Q9P0G3); experiment: Inhibition of KLK14 (unknown origin) expressed in Pichia pastoris pre-incubated for 10 mins before Boc-ValProArg-AMC substrate addition and measured after 30 mins by fluorescence based assay
T2 sequence (Q9P0G3 whole entry): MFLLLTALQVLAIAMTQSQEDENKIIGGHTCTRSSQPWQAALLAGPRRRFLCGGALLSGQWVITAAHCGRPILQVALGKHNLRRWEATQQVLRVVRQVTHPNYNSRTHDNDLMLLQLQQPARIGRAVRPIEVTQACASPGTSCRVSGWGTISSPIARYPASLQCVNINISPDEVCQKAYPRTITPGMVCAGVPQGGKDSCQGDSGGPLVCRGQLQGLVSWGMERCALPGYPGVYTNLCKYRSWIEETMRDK

Kallikrein-5 = target: T3, Kallikrein-5 (Homo sapiens, UniProt Q9Y337); experiment: Inhibition of KLK5 (unknown origin) expressed in Pichia pastoris pre-incubated for 10 mins before Boc-ValProArg-AMC substrate addition and measured after 30 mins by fluorescence based assay
T3 sequence (Q9Y337 whole entry): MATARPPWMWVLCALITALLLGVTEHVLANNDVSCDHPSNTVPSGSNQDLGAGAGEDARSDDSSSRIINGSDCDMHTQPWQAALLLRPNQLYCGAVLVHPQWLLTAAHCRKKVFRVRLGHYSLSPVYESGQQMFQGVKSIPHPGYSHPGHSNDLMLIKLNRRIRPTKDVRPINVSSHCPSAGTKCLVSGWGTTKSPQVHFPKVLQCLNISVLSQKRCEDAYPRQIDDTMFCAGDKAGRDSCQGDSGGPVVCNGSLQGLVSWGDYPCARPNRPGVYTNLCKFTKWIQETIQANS

Kallikrein-7 = Kallikrein-7 (Homo sapiens, UniProt P49862); experiment: Inhibition of KLK7 (unknown origin) expressed in Pichia pastoris pre-incubated for 10 mins before Leu-Leu-Val-Tyr-AMC substrate addition and measured after 30 mins by fluorescence based assay
Procedure, shortened: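 KLK7 at 33 nM final in 100 mM phosphate, 0.01% Tween-20, pH 8.5, with inhibitor (1:3 dilutions) or 2% DMSO for 10 min at rt. Reaction started with Leu-Leu-Val-Tyr-AMC at 500 µM final. Fluorescence (ex 380/em 460) read every 60 s for 30 min. Triplicates.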

Kallikrein-13 = target: T4, Kallikrein-13 (Homo sapiens, UniProt Q9UKR3); experiment: Inhibition of KLK13 (unknown origin) expressed in Pichia pastoris pre-incubated for 10 mins before Boc-ValProArg-AMC substrate addition and measured after 30 mins by fluorescence based assay
T4 sequence (Q9UKR3 whole entry): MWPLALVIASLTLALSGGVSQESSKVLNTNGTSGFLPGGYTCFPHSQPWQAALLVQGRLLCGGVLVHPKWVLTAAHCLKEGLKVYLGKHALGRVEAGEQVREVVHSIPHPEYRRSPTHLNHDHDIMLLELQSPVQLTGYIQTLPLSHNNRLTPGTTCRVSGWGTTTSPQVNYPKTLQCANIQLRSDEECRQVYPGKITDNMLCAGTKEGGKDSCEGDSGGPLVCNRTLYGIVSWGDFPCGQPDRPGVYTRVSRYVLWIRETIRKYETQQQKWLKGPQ

Kallikrein-8 = target: T5, Kallikrein-8 (Homo sapiens, UniProt O60259); experiment: Inhibition of KLK8 (unknown origin) expressed in Pichia pastoris pre-incubated for 10 mins before Boc-ValProArg-AMC substrate addition and measured after 30 mins by fluorescence based assay
T5 sequence (O60259 whole entry): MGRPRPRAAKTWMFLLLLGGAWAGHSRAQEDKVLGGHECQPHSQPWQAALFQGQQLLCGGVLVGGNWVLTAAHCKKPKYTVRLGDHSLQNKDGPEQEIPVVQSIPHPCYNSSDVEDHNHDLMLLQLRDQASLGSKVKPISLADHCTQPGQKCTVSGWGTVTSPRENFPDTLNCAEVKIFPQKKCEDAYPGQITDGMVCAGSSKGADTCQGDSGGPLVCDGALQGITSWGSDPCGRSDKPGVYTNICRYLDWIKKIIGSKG

Kallikrein-6 [4] = target: T1, Kallikrein-6; experiment: Inhibition of human KLK6 expressed in baculovirus/insect cell line system using Abz-KLRSSKQ-EDDnp substrate

Sequence of Coagulation factor X (P00742 41-179 limits assumed): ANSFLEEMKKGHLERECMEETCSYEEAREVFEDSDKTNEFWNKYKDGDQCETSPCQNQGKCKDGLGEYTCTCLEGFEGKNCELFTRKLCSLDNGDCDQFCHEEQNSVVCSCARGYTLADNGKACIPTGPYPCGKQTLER
Sequence of Coagulation factor X (P00742 235-488 limits assumed): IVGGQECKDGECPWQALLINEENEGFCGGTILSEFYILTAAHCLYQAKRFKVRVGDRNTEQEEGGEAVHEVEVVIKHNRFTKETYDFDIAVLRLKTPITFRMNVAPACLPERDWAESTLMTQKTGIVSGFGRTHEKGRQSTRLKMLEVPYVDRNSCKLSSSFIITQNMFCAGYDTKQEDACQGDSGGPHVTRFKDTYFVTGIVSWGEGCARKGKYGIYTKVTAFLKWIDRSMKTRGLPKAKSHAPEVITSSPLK
Sequence of Kallikrein-7 (P49862 whole entry): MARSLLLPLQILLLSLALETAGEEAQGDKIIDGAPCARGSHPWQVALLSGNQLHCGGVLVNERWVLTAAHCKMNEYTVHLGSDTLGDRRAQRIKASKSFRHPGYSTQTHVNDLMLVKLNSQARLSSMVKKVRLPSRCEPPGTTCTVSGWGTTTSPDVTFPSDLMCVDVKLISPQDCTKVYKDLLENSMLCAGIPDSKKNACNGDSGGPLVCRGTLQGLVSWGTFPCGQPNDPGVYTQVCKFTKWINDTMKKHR

SMILES | IC50 (Trypsin) [µM] | other results
Cc1nn(-c2ccccc2)c(C)c1NC(=O)COC(=O)Cc1c(C)[nH]c2cccc(Cl)c12 | > 200 | 
Cc1nn(-c2ccccc2)c(C)c1NC(=O)COC(=O)Cn1cnc2ccccc2c1=O | > 200 | IC50 (Coagulation factor X): > 200 µM; IC50 (Prothrombin): > 200 µM
NCc1ccc(NC(=O)c2c([O-])ccc[n+]2Cc2nccn2Cc2ccccc2)cc1 | 0.18 | IC50 (Coagulation factor X): > 50 µM; IC50 (Prothrombin): > 50 µM
C#Cc1cccc2[nH]c(C)c(CC(=O)OCC(=O)Nc3c(C)nn(-c4ccccc4)c3C)c12 | > 50 | 
Cc1nn(-c2ccccc2)c(C)c1NC(=O)COC(=O)C(c1c(C)[nH]c2ccccc12)C(F)(F)F (centres undefined) | > 200 | 
C#Cc1ccc2c(CC(=O)OCC(=O)Nc3c(C)nn(-c4ccccc4)c3C)c(C)[nH]c2c1 | 24 | 
Cc1nn(-c2ccccc2)c(C)c1NC(=O)COC(=O)Cn1c(C)cc2ccccc21 | 38 to 70 | IC50 (Coagulation factor X): > 200 µM; half-life at 10 µM [1]: 33.6 min; IC50 (Prothrombin): > 200 µM
Cc1nn(-c2ccccc2)c(C)c1NC(=O)COC(=O)CCc1c(C)[nH]c2ccccc12 | > 200 | 
C#Cc1[nH]c2ccccc2c1CC(=O)OCC(=O)Nc1c(C)nn(-c2ccccc2)c1C | > 200 | 
Cc1nn(-c2ccccc2)c(C)c1NC(=O)COC(=O)Cc1c(C)[nH]c2ccc(C(=N)N)cc12 | 19 | 
Cc1[nH]c2ccccc2c1CC(=O)OCC(=O)Nc1cncnc1 | > 200 | 
Cc1nn(-c2ccccc2)c(C)c1NC(=O)COC(=O)Cc1c(C)n(C)c2ccccc12 | > 200 | 
Cc1[nH]c2cccnc2c1CC(=O)NCC(=O)Nc1onc(-c2ccccc2)c1C | 50 | 
Cc1nn(-c2ccccc2)c(C)c1NC(=O)COC(=O)Cc1c(C)[nH]c2cnccc12 | 0.33 | 
O=C(Oc1cc(Cl)ccc1Cl)c1cc2cc(Cl)ccc2oc1=O |  | Ratio (Kallikrein-6 [2]): 131 M⁻¹ s⁻¹
Cc1nn(-c2ccccc2)c(C)c1NC(=O)COC(=O)Cc1c(C)[nH]c2ncccc12 | > 200 | 
Cc1nn(-c2ccccc2)c(C)c1NC(=O)COC(=O)Cn1c(C)csc1=O | > 200 | IC50 (Coagulation factor X): > 200 µM; IC50 (Prothrombin): > 200 µM
Cc1nn(-c2ccccc2)c(C)c1NC(=O)CNC(=O)Cc1c(C)[nH]c2cc(C(=N)N)ccc12 | 2.5 | 
Cc1nn(-c2ccccc2)c(C)c1NC(=O)C(OC(=O)Cc1c(C)[nH]c2ccccc12)C(F)(F)F (centres undefined) | 0.38 | half-life at 10 µM [1]: 25.5 min
Cc1nn(-c2ccccc2)c(C)c1NC(=O)COC(=O)Cc1ccccc1 | > 200 | IC50 (Coagulation factor X): > 200 µM; IC50 (Prothrombin): > 200 µM
Cc1nn(-c2ccccc2)c(C)c1NC(=O)COC(=O)C(C)(C)c1c(C)[nH]c2ccccc12 | > 200 | 

SMILES | IC50 (Trypsin) [µM] | other results
Cc1nn(-c2ccccc2)c(C)c1NC(=O)COC(=O)C(C)c1c(C)[nH]c2ccccc12 (centres undefined) | > 200 | half-life at 10 µM [1]: 912 min
Cc1nn(-c2ccccc2)c(C)c1NC(=O)CCOC(=O)Cc1c(C)[nH]c2ccccc12 | > 200 | 
Cc1nn(-c2ccccc2)c(C)c1NC(=O)COC(=O)Cc1c(C)[nH]c2ccc(Cl)cc12 | 34 | 
Cc1nn(-c2ccccc2)c(C)c1NC(=O)COC(=O)Nc1c(C)[nH]c2ccccc12 |  | Activity (Kallikrein-6 [3]): inactive
Cc1nn(-c2ccccc2)c(C)c1NC(=O)COC(=O)Cc1c(C)[nH]c2cccnc12 | 61 | 
Cc1nn(-c2ccccc2)c(C)c1NC(=O)COC(=O)Cn1c(=O)oc2ccccc21 | 190 | IC50 (Coagulation factor X): > 200 µM; IC50 (Prothrombin): > 200 µM
Cc1[nH]c2ccccc2c1CC(=O)OCC(=O)Nc1ccc(N2CCOCC2)cc1 | > 200 | 
C#Cc1ccc2[nH]c(C)c(CC(=O)OCC(=O)Nc3c(C)nn(-c4ccccc4)c3C)c2c1 | 26 | 
Cc1nn(-c2ccccc2)c(C)c1NC(=O)COC(=O)Cn1c(C)nc2ccccc21 | > 200 | 
Cc1nn(-c2ccccc2)c(C)c1NC(=O)COC(=O)Cc1c(C(C)C)[nH]c2ccccc12 | > 200 | 
Cc1nn(-c2ccccc2)cc1NC(=O)CNC(=O)Cc1c(C)[nH]c2ccccc12 | > 200 | 
Cc1nn(-c2ccccc2)c(C)c1NC(=O)COC(=O)Cc1c(C)[nH]c2cc(C(=N)N)ccc12 | < 0.001 | IC50 (Kallikrein-14): 0.008 µM; half-life at 10 µM [1]: 79.2 min; IC50 (Kallikrein-5): 0.13 µM; IC50 (Kallikrein-7): > 0.5 µM; IC50 (Kallikrein-13): > 0.5 µM; IC50 (Kallikrein-8): 0.21 µM
Cc1[nH]c2ccccc2c1CC(=O)NCC(=O)Nc1cnn(-c2ccccc2)c1C | 34 | 
Cc1nn(C)c(C)c1NC(=O)CNC(=O)Cc1c(C)[nH]c2cccnc12 | > 50 | 
Cc1nn(-c2ccccc2)c(C)c1NC(=O)C(NC(=O)Cc1c(C)[nH]c2ccccc12)C(F)(F)F (centres undefined) | > 200 | 
Cc1nn(-c2ccccc2)c(C)c1NC(=O)COC(=O)Cc1c[nH]c2ccccc12 | 150 | half-life at 10 µM [1]: 27 min
CC(C)C[C@H](NC(=O)[C@H](CCCNC(=N)N)NC(=O)c1ccc(Cl)cc1)C(N)=O |  | Ki (Kallikrein-6 [4]): 1.5 µM
Cc1nn(-c2ccccc2)c(C)c1NC(=O)COC(=O)Cc1c(C)[nH]c2ccncc12 | 25 | 
Cc1nn(-c2ccccc2)c(C)c1NC(=O)C(OC(=O)C(C)c1c(C)[nH]c2ccccc12)C(F)(F)F (centres undefined) | 61 | half-life at 10 µM [1]: 101 min
Cc1nn(-c2ccccc2)c(C)c1NC(=O)COC(=O)c1c(C)[nH]c2ccccc12 | > 200 | 
